According to ChEMBL document CHEMBL2412989, “Antiproliferative activity on human prostate carcinoma cell lines of new peptidomimetics containing the spiroazepinoindolinone scaffold” (Bioorg Med Chem, 2013):
The source made the active and inactive calls. The calls are words filed in the database; no cut-off is given here.

What was measured:
DU-145 [1] = test: Antiproliferative activity against human DU145 cells assessed as growth inhibition at 10^-9 M after 48 hrs by BrdU-incorporation assay relative to untreated cells; format: functional; settings: DU-145, 48 h, read-out: GI
Summary of the method: (§1)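 DU145 prostate carcinoma cells (ATCC) kept in RPMI 1640/5% FBS. 5 × 10^4 cells/well seeded, 24 h at 37 °C, 5% CO2. Medium then replaced by RPMI 1640/5% charcoal-stripped FBS with compound. BrdU added 4 h before end of incubation. Fixed cells probed with Eu-conjugated anti-BrdU (0.5 µg/mL), time-resolved fluorescence read. Cell-free wells used as blank. Mean of ≥3 experiments, 8 replicates each, expressed vs untreated cells.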

DU-145 [2] = test: Antiproliferative activity against human DU145 cells assessed as growth inhibition at 10^-6 M after 48 hrs by BrdU-incorporation assay relative to untreated cells; format: functional; settings: DU-145, 48 h, read-out: GI; summary of the method: as §1
DU-145 [3] = test: Antiproliferative activity against human DU145 cells assessed as growth inhibition at 10^-9 M after 48 hrs by BrdU-incorporation assay relative to untreated cells in presence of GHS-R1a antagonist D-Lys-GHRP-6; format: functional, cell-based
Summary of the method: (§2)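 BrdU-incorporation proliferation assay in DU145 cells. Cells seeded at 5 × 10^4/well, 24 h, then switched to RPMI 1640/5% charcoal-stripped FBS containing compound together with GHS-R1a antagonist D-Lys3-GHRP-6 at 10^-6 M. BrdU pulse 4 h before end. Eu-anti-BrdU time-resolved fluorescence, blank from cell-free wells. Mean of ≥3 experiments in 8 replicates, relative to untreated cells.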

DU-145 [4] = test: Antiproliferative activity against human DU145 cells assessed as growth inhibition at 10^-6 M after 48 hrs by BrdU-incorporation assay relative to untreated cells in presence of GHS-R1a antagonist D-Lys-GHRP-6; format: functional, cell-based; summary of the method: as §2
[5] = biological target: T1, Growth hormone secretagogue receptor type 1 (Homo sapiens, UniProt Q92847); test: Induction of GHS-R1a-mediated ERK1/2 phosphorylation in human DU145 cells at 10^-9 to 10^-6 M after 10 mins by Western blot analysis; format: cell-based; settings: DU-145
T1 sequence (Q92847 whole entry): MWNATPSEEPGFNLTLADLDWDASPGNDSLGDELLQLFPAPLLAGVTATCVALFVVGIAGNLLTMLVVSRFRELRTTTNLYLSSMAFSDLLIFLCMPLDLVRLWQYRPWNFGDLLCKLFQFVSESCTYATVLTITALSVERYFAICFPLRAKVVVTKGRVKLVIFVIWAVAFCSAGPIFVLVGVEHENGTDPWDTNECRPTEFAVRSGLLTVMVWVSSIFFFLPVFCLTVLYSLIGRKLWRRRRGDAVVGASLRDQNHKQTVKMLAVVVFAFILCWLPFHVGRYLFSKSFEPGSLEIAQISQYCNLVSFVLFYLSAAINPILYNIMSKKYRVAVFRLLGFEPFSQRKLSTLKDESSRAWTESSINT
Summary of the method: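 DU145 cells serum-starved 16 h, then exposed to compound (10^-6 or 10^-9 M) for 10 min. Lysed in T-PER with protease inhibitors, protein by BCA. SDS-PAGE, nitrocellulose transfer, 5% milk/TBST block. Probed overnight at 4 °C with anti-pERK1/2 (1:150) and anti-ERK1/2 (1:1000), then peroxidase secondary 2 h RT. Mean ± SD of three independent experiments, one-way ANOVA.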

[6] = biological target: T1, Growth hormone secretagogue receptor type 1; test: Induction of GHS-R1a-mediated ERK1/2 phosphorylation in human DU145 cells at 10^-6 M after 10 mins by Western blot analysis in presence of D-Lys-GHRP-6; format: cell-based; settings: DU-145
Summary of the method: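 Western blot of ERK1/2 phosphorylation in 16 h serum-starved DU145 cells. Cells pretreated 1 h with 10^-6 M D-Lys3-GHRP-6, then exposed 10 min to compound. pERK1/2 (1:150) and total ERK1/2 (1:1000) antibodies, overnight 4 °C, peroxidase secondary. Mean ± SD, three independent experiments, one-way ANOVA.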

[7] = Agonist activity at GHS-R1a in rat pituitary cells; format: cell-based; settings: Pituitary gland cell
[8] = biological target: T1, Growth hormone secretagogue receptor type 1; test: Agonist activity at GHS-R1a (unknown origin)

| SMILES | inhibition of growth at 0.001 µM (DU-145 [1]) [%] | inhibition of growth at 1 µM (DU-145 [2]) [%] | other results |
| --- | --- | --- | --- |
| CC(C)(N)C(=O)N[C@H](Cc1c[nH]c2ccccc12)C(=O)N1CCC[C@]2(CC1)C(=O)Nc1ccccc12 | -2.4 | 9.7 | – |
| CC(C)(N)C(=O)N[C@@H](Cc1c[nH]c2ccccc12)C(=O)N1CCC[C@]2(CC1)C(=O)Nc1ccccc12 | -10 | -15 | – |
| CC(C)(N)C(=O)N[C@H](Cc1c[nH]c2ccccc12)C(=O)N1CCC[C@@]2(CC1)C(=O)Nc1ccccc12 | -4.8 | -5.5 | – |
| CCCCCCCC(=O)OC[C@H](NC(=O)CNC(=O)[C@@H](N)CCCNC(=N)N)C(=O)N[C@@H](CO)C(=O)N[C@@H](Cc1ccccc1)C(=O)N[C@@H](CC(C)C)C(=O)N[C@@H](CO)C(=O)N1CCC[C@H]1C(=O)N[C@@H](CCC(=O)O)C(=O)N[C@@H](Cc1cnc[nH]1)C(=O)N[C@@H](CCC(N)=O)C(=O)N[C@@H](CCCCN)C(=O)N[C@@H](C)C(=O)N[C@@H](CCC(N)=O)C(=O)N[C@@H](CCC(N)=O)C(=O)N[C@@H](CCCNC(=N)N)C(=O)N[C@@H](CCCCN)C(=O)N[C@@H](CCC(=O)O)C(=O)N[C@@H](CO)C(=O)N[C@@H](CCCCN)C(=O)N[C@@H](CCCCN)C(=O)N1CCC[C@H]1C(=O)N1CCC[C@H]1C(=O)N[C@@H](C)C(=O)N[C@@H](CCCCN)C(=O)N[C@@H](CC(C)C)C(=O)N[C@@H](CCC(N)=O)C(=O)N1CCC[C@H]1C(=O)O [GHRELIN] | -38 | -25 | growth inhibition (GI) (DU-145 [3]): inactive; growth inhibition (GI) (DU-145 [4]): inactive; Activity [5]: Active |
| CC(C)(N)C(=O)N[C@@H](Cc1c[nH]c2ccccc12)C(=O)N1CCC[C@@]2(CC1)C(=O)Nc1ccccc12 | -20 | -27 | growth inhibition (GI) (DU-145 [3]): inactive; growth inhibition (GI) (DU-145 [4]): inactive; Activity [6]: inactive; Activity [5]: Active |
| CC(=O)NC(C)(C)C(=O)N[C@@H](Cc1c[nH]c2ccccc12)C(=O)N1CCC[C@@]2(CC1)C(=O)Nc1ccccc12 | 1.2 | 2.1 | – |
| CC(C)(N)C(=O)N[C@H](COCc1ccccc1)C(=O)N1CCC2(CC1)CN(S(C)(=O)=O)c1ccccc12 [IBUTAMOREN] | – | – | EC50 [7]: 1300 pM |
| CC(C)(N)C(=O)N[C@H](Cc1c[nH]c2ccccc12)C(=O)N1CCC2(CC1)C[C@H](O)c1ccccc12 | – | – | EC50 [8]: 600 pM |
